Measured values collected from several papers.
Protocols differ between the studies behind these lines.
Target: Serine/threonine-protein kinase TNNI3K (TNNI3K, Homo sapiens, UniProt Q59H18)
Sequence (Q59H18 1-835, as in one of the studies): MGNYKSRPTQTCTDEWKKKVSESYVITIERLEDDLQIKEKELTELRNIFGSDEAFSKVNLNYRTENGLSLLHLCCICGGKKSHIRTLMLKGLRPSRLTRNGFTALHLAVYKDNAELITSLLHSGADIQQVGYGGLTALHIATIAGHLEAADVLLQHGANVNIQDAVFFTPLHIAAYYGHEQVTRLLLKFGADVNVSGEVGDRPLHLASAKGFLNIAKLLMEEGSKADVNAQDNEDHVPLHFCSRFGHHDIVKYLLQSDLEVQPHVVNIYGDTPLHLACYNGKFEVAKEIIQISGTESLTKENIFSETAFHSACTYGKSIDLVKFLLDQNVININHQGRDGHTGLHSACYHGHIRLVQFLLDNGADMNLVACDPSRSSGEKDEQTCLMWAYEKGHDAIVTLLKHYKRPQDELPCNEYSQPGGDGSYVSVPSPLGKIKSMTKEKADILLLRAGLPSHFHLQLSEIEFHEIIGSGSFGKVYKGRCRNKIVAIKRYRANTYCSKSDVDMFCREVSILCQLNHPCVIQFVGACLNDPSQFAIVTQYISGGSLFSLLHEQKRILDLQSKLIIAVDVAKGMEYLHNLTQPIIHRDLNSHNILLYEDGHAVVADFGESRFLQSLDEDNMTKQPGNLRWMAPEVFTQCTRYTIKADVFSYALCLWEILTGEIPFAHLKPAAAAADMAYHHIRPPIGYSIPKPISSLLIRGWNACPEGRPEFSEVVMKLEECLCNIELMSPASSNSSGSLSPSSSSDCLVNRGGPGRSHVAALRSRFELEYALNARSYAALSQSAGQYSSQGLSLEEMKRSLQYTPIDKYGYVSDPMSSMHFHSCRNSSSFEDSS

Compound	observed	method	concentration	remaining binding
COc1ccc2c(O[C@@H]3C[C@H]4C(=O)N[C@]5(C(=O)O)CC5/C=C\CCCCC[C@H](NC(=O)OC5CCCC5)C(=O)N4C3)cc(-c3csc(NC(=O)C(C)C)n3)nc2c1C (stereo partly shown)	cell-free assay	competition with immobilised ligand	1 µM	100%
CN(c1nccc(-c2cnn3ncccc23)n1)C1CC1	binding		1 µM	84%
FC(F)(F)Oc1cccc(-c2cnc3ccc(-c4ccncc4)nn23)c1	binding	competition with immobilised ligand	5 µM	91%
Cn1nc(C(F)(F)F)cc1-c1cnc(N2CCc3cc(S(=O)(=O)Nc4c(F)cc(Cl)cc4F)cc(N4CCCC4=O)c32)nc1	cell-free assay	competition with immobilised ligand	1 µM	65%
F[C@@H]1CCN(c2nccc(-c3cnn4ncccc34)n2)C1	binding		1 µM	100%
O=C(NCC1CCOCC1)c1n[nH]cc1NC(=O)c1c(F)cccc1F	binding	competition with immobilised ligand	1 µM	100%
c1cnn2ncc(-c3ccnc(N4CCC45COC5)n3)c2c1	binding		1 µM	100%
CCOC(=O)c1cc2cc(-c3cc(C(=O)NCc4ccc(C(=O)O)cc4)nn3C)ccc2[nH]1	cell-free assay	competition with immobilised ligand	0.1 µM	100%
C[C@H]1CCN(c2nccc(-c3cnn4ncccc34)n2)C1	binding		1 µM	100%
Cc1nc(N2CC[C@@H](O)C2)ncc1-c1cc(C(F)(F)F)cc2[nH]ncc12	cell-free assay	competition with immobilised ligand	1 µM	87%
O=C(c1ccc(Nc2ncc(Cl)c(-c3cc4ccccc4s3)n2)cc1)N1CCC(N2CCCC2)CC1	binding	competition with immobilised ligand	1 µM	50%
CS(=O)(=O)N1CCCC(NC(=O)[C@H](CCC2CCCCC2)NC(=O)c2ccc(CNc3ncnc4c3nnn4-c3ccccc3)cc2)C1 (stereo partly shown)	cell-free assay	competition with immobilised ligand	0.1 µM	63%
O=C(NCCCN1CCOCC1)c1ccc(Nc2nccc(-c3cc4ccccc4s3)n2)cc1	binding	competition with immobilised ligand	1 µM	70%
N[C@@H]1CCN(c2nccc(-c3cnn4ncccc34)n2)C1	binding		1 µM	94%
COc1cnc(Nc2cccc(S(N)(=O)=O)c2)nc1N1CCN(c2ccccc2)C(=O)C1	binding	competition with immobilised ligand	1 µM	86%
COc1ccnn2ncc(-c3ccnc(N(C)C)n3)c12	binding		1 µM	93%
Cc1c[nH]c2nccc(Oc3c(F)cc(Nc4cc(Cl)nc(N)n4)cc3F)c12	cell-free assay	competition with immobilised ligand	0.1 µM	98%
COc1cnc(Nc2cccc(S(N)(=O)=O)c2)nc1N1CCN(c2ccccc2)CC1	binding	competition with immobilised ligand	1 µM	96%
O=C(c1ccc(Nc2ncc(Cl)c(-c3ccc(Cl)s3)n2)cc1)N1CCC(N2CCCC2)CC1	binding	competition with immobilised ligand	1 µM	50%
Cc1cnn2ncc(-c3ccnc(N(C)C)n3)c2c1	binding		1 µM	100%
Cc1noc([C@H]2C[C@@H](c3ccc(C(F)(F)F)cc3)CN(C(=O)N3CCS(=O)(=O)C3)C2)n1	cell-free assay	competition with immobilised ligand	1 µM	100%
C[C@@H](c1ccc(-n2cnc3c(N)ncnc32)cc1)N1CCc2nn(C)c(Cc3ccccc3)c2C1=O	binding	competition with immobilised ligand	0.1 µM	88%
